# ChEMBL document CHEMBL1149899 (J Med Chem, 2008)
# Assays:
# [1] = Antitumor activity against human PXF 1752L cells; format: functional, cell-based
# Method in brief: (§1)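 Panel of 38 human solid-tumour cell lines, each tested in a monolayer proliferation assay. Growth inhibition was expressed as IC50 and IC70 values. Testing was run at Oncotest.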
# [2] = Antitumor activity against human CXF HT29 cells; format: functional, cell-based; details: HT-29; method in brief: as §1
# [3] = Antitumor activity against human HNXF 536L cells; format: functional, cell-based; method in brief: as §1
# [4] = Antitumor activity against human CXF HCT116 cells; format: functional, cell-based; details: HCT-116; method in brief: as §1
# [5] = Antitumor activity against human MAXF 401NL cells; format: functional, cell-based; method in brief: as §1
# [6] = Antitumor activity against human MEXF 520L cells; format: functional, cell-based; method in brief: as §1
# [7] = tested on: MCF7; assay: Antitumor activity against human MAXF MCF7 cells; format: functional, cell-based; method in brief: as §1
# [8] = Antitumor activity against human PAXF 165L cells; format: functional, cell-based; method in brief: as §1
# [9] = Antitumor activity against human RXF 486L cells; format: functional, cell-based; method in brief: as §1
# [10] = Antitumor activity against human LXF 629L cells; format: functional, cell-based; method in brief: as §1
# [11] = tested on: CWR22R; assay: Antitumor activity against human PRXF 22RV1 cells; format: functional, cell-based; method in brief: as §1
# [12] = Antitumor activity against human LXF 526L cells; format: functional, cell-based; method in brief: as §1
# [13] = Antitumor activity against human PRXF PC3M cells; format: functional, cell-based; details: PC-3M; method in brief: as §1
# [14] = Antitumor activity against human RXF 393NL cells; format: functional, cell-based; method in brief: as §1
# [15] = tested on: DU-145; assay: Antitumor activity against human PRXF DU145 cells; format: functional, cell-based; method in brief: as §1
# [16] = Inhibition of ATPase activity of yeast Hsp90; parameters: species or system Saccharomyces cerevisiae
# [17] = Antitumor activity against human PRXF LNCAP cells; format: functional, cell-based; method in brief: as §1
# [18] = Antitumor activity against human RXF 1781L cells; format: functional, cell-based; method in brief: as §1
# [19] = Antitumor activity against human GXF 251L cells; format: functional, cell-based; method in brief: as §1
# [20] = Antitumor activity against human BXF 1218L cells; format: functional, cell-based; method in brief: as §1
# [21] = Antitumor activity against human MEXF 514L cells; format: functional, cell-based; method in brief: as §1
# [22] = tested on: DU-145; assay: Antitumor activity against human DU145 tumor xenografted mouse assessed delay for tumor doubling time at 10 mg/kg, ip; format: functional; details: route intraperitoneal
# [23] = Antitumor activity against human […] 1138L cells; format: functional, cell-based; method in brief: as §1
# [24] = tested on: SW-620; assay: Antitumor activity against human CXF SW620 cells; format: functional, cell-based; method in brief: as §1
# [25] = tested on: DU-145; assay: Antitumor activity against human DU145 tumor xenografted mouse at 10 mg/kg, ip measured on day 31; format: functional; details: route intraperitoneal
# [26] = tested on: SF-268; assay: Antitumor activity against human CNXF SF268 cells; format: functional, cell-based; method in brief: as §1
# [27] = Antitumor activity against human LXF 1121L cells; format: functional, cell-based; method in brief: as §1
# [28] = Antitumor activity against human PAXF PANC1 cells; format: functional, cell-based; details: PANC-1; method in brief: as §1
# [29] = Antitumor activity against human LXF 529L cells; format: functional, cell-based; method in brief: as §1
# [30] = Antitumor activity against human MEXF 462NL cells; format: functional, cell-based; method in brief: as §1
# [31] = tested on: DU-145; assay: Degradation of cRaf1 in human DU145 cell lysate by Western blot; format: functional, cell-based
# Method in brief: (§2)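 DU145 prostate cancer cells were exposed to 1 or 10 µM, with time points including 48 and 96 h. Cell lysates were probed by Western blot for ErbB2, cRaf1, Hsp90 and Hsp70.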
# [32] = Antitumor activity against human CNXF 498NL cells; format: functional, cell-based; method in brief: as §1
# [33] = Antitumor activity against human RXF 944L cells; format: functional, cell-based; method in brief: as §1
# [34] = tested on: UO-31; assay: Antitumor activity against human RXF UO31 cells; format: functional, cell-based; method in brief: as §1
# [35] = Antitumor activity against human LXF 289L cells; format: functional, cell-based; method in brief: as §1
# [36] = tested on: Mus musculus; assay: Toxicity in human DU145 cells xenografted mouse assessed as loss of body weight at 10 mg/kg, ip on day 3; format: organism-based, DU-145; parameters: dose 10 mg/kg, route intraperitoneal; details: in vivo
# [37] = Antitumor activity against human BXF T24 cells; format: functional, cell-based; details: T-24; method in brief: as §1
# [38] = Antitumor activity against human MEXF 276L cells; format: functional, cell-based; details: MEXF276L; method in brief: as §1
# [39] = Antitumor activity against human OVXF 899L cells; format: functional, cell-based; method in brief: as §1
# [40] = Antitumor activity against human MEXF 394NL cells; format: functional, cell-based; method in brief: as §1
# [41] = tested on: DU-145; assay: Antitumor activity against human DU145 tumor xenografted mouse assessed delay for tumor quadrupling time at 10 mg/kg, ip; format: functional; details: route intraperitoneal
# [42] = Antitumor activity against human LXF H640 cells; format: functional, cell-based; method in brief: as §1
# [43] = Antitumor activity against human OVXF 1619L cells; format: functional, cell-based; method in brief: as §1
# [44] = tested on: OVCAR-3; assay: Antitumor activity against human OVCAR-3 cells; format: functional, cell-based; method in brief: as §1
# [45] = tested on: DU-145; assay: Degradation of ErbB2 in human DU145 cell lysate by Western blot; format: functional, cell-based; method in brief: as §2
# [46] = Binding affinity to yeast Hsp90 by isothermal titration calorimetry; parameters: species or system Saccharomyces cerevisiae
smiles,measurement,setting,value
CO[C@H]1[C@@H](OC)C[C@H](C)[C@@H](OC)C2=CC(=O)C=C(NC(=O)/C(C)=C/C=C\[C@H](C)[C@@H](OC(N)=O)/C(C)=C/[C@@H]1C)C2=O [MACBECIN],IC50,[1],16.6 mg/L
same,IC70,[1],41.7 mg/L
same,IC90,[1],105 mg/L
same,IC50,[2],< 0.01 mg/L
same,IC70,[2],0.292 mg/L
same,IC90,[2],7.2 mg/L
same,IC50,[3],1.61 mg/L
same,IC70,[3],4.22 mg/L
same,IC90,[3],11 mg/L
same,IC50,[4],0.923 mg/L
same,IC70,[4],6.06 mg/L
same,IC90,[4],51.8 mg/L
same,IC50,[5],< 0.01 mg/L
same,IC70,[5],< 0.01 mg/L
same,IC90,[5],< 100 mg/L
same,IC50,[6],9.34 mg/L
same,IC70,[6],26.4 mg/L
same,IC90,[6],73.6 mg/L
same,IC50,[7],0.158 mg/L
same,IC70,[7],3.32 mg/L
same,IC90,[7],79.4 mg/L
same,IC50,[8],4.16 mg/L
same,IC70,[8],19.3 mg/L
same,IC90,[8],> 100 mg/L
same,IC50,[9],6.72 mg/L
same,IC70,[9],20.5 mg/L
same,IC90,[9],86.6 mg/L
same,IC50,[10],0.005 mg/L
same,IC70,[10],30.6 mg/L
same,IC90,[10],114 mg/L
same,IC50,[11],0.189 mg/L
same,IC70,[11],1.86 mg/L
same,IC90,[11],31.6 mg/L
same,IC50,[12],6.45 mg/L
same,IC70,[12],41.2 mg/L
same,IC90,[12],242 mg/L
same,IC50,[13],0.009 mg/L
same,IC70,[13],1.41 mg/L
same,IC90,[13],19.9 mg/L
same,IC50,[14],0.297 mg/L
same,IC70,[14],5.18 mg/L
same,IC90,[14],57.8 mg/L
same,IC50,[15],< 0.01 mg/L
same,IC70,[15],< 0.01 mg/L
same,IC90,[15],2.37 mg/L
same,IC50,[16],2 µM
same,IC50,[17],0.008 mg/L
same,IC70,[17],14.2 mg/L
same,IC90,[17],> 100 mg/L
same,IC50,[18],4.33 mg/L
same,IC70,[18],25.9 mg/L
same,IC90,[18],127 mg/L
same,IC50,[19],3.73 mg/L
same,IC70,[19],25.1 mg/L
same,IC90,[19],93.6 mg/L
same,IC50,[20],< 0.01 mg/L
same,IC70,[20],< 0.01 mg/L
same,IC90,[20],37.3 mg/L
same,IC50,[21],7.8 mg/L
same,IC70,[21],25.7 mg/L
same,IC90,[21],83.8 mg/L
same,Time,[22],2.3 days
same,IC50,[23],3.35 mg/L
same,IC70,[23],11.1 mg/L
same,IC90,[23],90.1 mg/L
same,IC50,[24],< 0.01 mg/L
same,IC70,[24],< 0.01 mg/L
same,IC90,[24],7.36 mg/L
same,T/C,[25],32.2%
same,IC50,[26],0.527 mg/L
same,IC70,[26],1.97 mg/L
same,IC90,[26],7.63 mg/L
same,IC50,[27],0.048 mg/L
same,IC70,[27],1 mg/L
same,IC90,[27],60 mg/L
same,IC50,[28],0.577 mg/L
same,IC70,[28],3.59 mg/L
same,IC90,[28],139 mg/L
same,IC50,[29],8.19 mg/L
same,IC70,[29],25.6 mg/L
same,IC90,[29],73 mg/L
same,IC50,[30],0.456 mg/L
same,IC70,[30],1.97 mg/L
same,IC90,[30],41.2 mg/L
same,Activity,[31],Dose-dependent effect
same,IC50,[32],< 0.01 mg/L
same,IC70,[32],0.857 mg/L
same,IC90,[32],27.8 mg/L
same,IC90,[33],10 mg/L
same,IC50,[34],2.4 mg/L
same,IC70,[34],4.99 mg/L
same,IC90,[34],100 mg/L
same,IC50,[35],27.7 mg/L
same,IC70,[35],59 mg/L
same,IC90,[35],125 mg/L
same,Activity,[36],5.3%
same,IC50,[37],1.6 mg/L
same,IC70,[37],4.56 mg/L
same,IC90,[37],35.9 mg/L
same,IC50,[38],13.9 mg/L
same,IC70,[38],51.8 mg/L
same,IC90,[38],193 mg/L
same,IC50,[39],16.2 mg/L
same,IC70,[39],47.2 mg/L
same,IC90,[39],138 mg/L
same,IC50,[40],< 0.01 mg/L
same,IC70,[40],< 0.01 mg/L
same,IC90,[40],31.6 mg/L
same,Time,[41],20.4 days
same,IC50,[42],2.11 mg/L
same,IC70,[42],7.33 mg/L
same,IC90,[42],61.6 mg/L
same,IC50,[43],1.56 mg/L
same,IC70,[43],9.15 mg/L
same,IC90,[43],> 100 mg/L
same,IC50,[44],1.24 mg/L
same,IC70,[44],3.62 mg/L
same,IC90,[44],10.6 mg/L
same,Activity,[45],Dose-dependent effect
COC1=C2C[C@@H](C)C[C@H](OC)[C@H](O)[C@@H](C)/C=C(\C)[C@H](OC(N)=O)[C@@H](OC)/C=C\C=C(/C)C(=O)NC(=CC1=O)C2=O [GELDANAMYCIN],Kd,[46],1.2 µM
same,IC50,[16],7 µM
